Assays:
Assay type in all cases: functional
[1] = test system: Staphylococcus lugdunensis; assay: Antibacterial activity against coagulase-negative Staphylococcus lugdunensis 111A229 isolate assessed as bacterial counts at 10 times MIC after 6 hrs
How it was run: (§1)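 CLSI time-kill in 50 ml Mueller-Hinton broth. Mean starting inoculum 5.6 log10 CFU/ml; vancomycin or teicoplanin at 10× MIC, with MIC from CLSI agar dilution. Counts taken just before and 6 and 24 h after antibiotic addition: samples diluted 10-fold to avoid carryover and plated in duplicate on prewarmed blood agar. Result given as Δlog CFU/ml; each strain run in duplicate.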

[2] = test system: Staphylococcus lugdunensis; assay: Reduction of vancomycin-tolerant Staphylococcus lugdunensis 111A53 isolate assessed as bacterial counts at 5 times MIC after 24 hrs by time-kill curve method
How it was run: (§2)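 CLSI time-kill in 50 ml Mueller-Hinton broth, mean starting inoculum 5.6 log10 CFU/ml. Vancomycin or teicoplanin at 5×, 10× or 20× the agar-dilution MIC. Viable counts taken before and 6 and 24 h after antibiotic addition; samples diluted 10-fold and plated in duplicate on prewarmed blood agar. Change reported as mean log CFU/ml.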

[3] = test system: Staphylococcus lugdunensis; assay: Reduction of vancomycin-tolerant Staphylococcus lugdunensis 111A53 isolate assessed as bacterial counts at 10 times MIC after 6 hrs by time-kill curve method; how it was run: as §2
[4] = test system: Staphylococcus lugdunensis; assay: Antibacterial activity against coagulase-negative Staphylococcus lugdunensis 111A91 isolate assessed as bacterial counts at 10 times MIC after 24 hrs; how it was run: as §1
[5] = test system: Staphylococcus lugdunensis; assay: Antibacterial activity against coagulase-negative Staphylococcus lugdunensis isolate assessed as bacterial counts at 10 times MIC after 24 hrs; how it was run: as §1
[6] = test system: Staphylococcus lugdunensis; assay: Reduction of vancomycin-tolerant Staphylococcus lugdunensis 111A53 isolate assessed as bacterial counts at 5 times MIC after 6 hrs by time-kill curve method; how it was run: as §2
[7] = test system: Staphylococcus lugdunensis; assay: Reduction of teicoplanin-tolerant Staphylococcus lugdunensis 111A91 isolate assessed as bacterial counts at 10 times MIC after 6 hrs by time-kill curve method; how it was run: as §2
[8] = test system: Staphylococcus lugdunensis; assay: Antibacterial activity against coagulase-negative Staphylococcus lugdunensis 111A53 isolate assessed as bacterial counts at 10 times MIC after 6 hrs; how it was run: as §1
Staphylococcus [9] = assay: Antibacterial activity against coagulase-negative Staphylococcus assessed as bacterial counts at 10 times MIC after 24 hrs; how it was run: as §1
[10] = test system: Staphylococcus lugdunensis; assay: Antibacterial activity against coagulase-negative Staphylococcus lugdunensis 111A53 isolate assessed as bacterial counts at 10 times MIC after 24 hrs; how it was run: as §1
[11] = test system: Staphylococcus lugdunensis; assay: Antibacterial activity against coagulase-negative Staphylococcus lugdunensis ATCC 43809 assessed as bacterial counts at 10 times MIC after 6 hrs; how it was run: as §1
[12] = test system: Staphylococcus lugdunensis; assay: Reduction of teicoplanin-tolerant Staphylococcus lugdunensis 111A91 isolate assessed as bacterial counts at 5 times MIC after 24 hrs by time-kill curve method; how it was run: as §2
[13] = test system: Staphylococcus lugdunensis; assay: Antibacterial activity against coagulase-negative Staphylococcus lugdunensis ATCC 43809 assessed as bacterial counts at 10 times MIC after 24 hrs; how it was run: as §1
[14] = test system: Staphylococcus lugdunensis; assay: Antibacterial activity against coagulase-negative Staphylococcus lugdunensis 111A229 isolate assessed as bacterial counts at 10 times MIC after 24 hrs; how it was run: as §1
[15] = test system: Staphylococcus lugdunensis; assay: Antibacterial activity against coagulase-negative Staphylococcus lugdunensis isolate assessed as bacterial counts at 10 times MIC after 6 hrs; how it was run: as §1
[16] = test system: Staphylococcus lugdunensis; assay: Ratio of MBC to MIC against teicoplanin-tolerant Staphylococcus lugdunensis 111A91 isolate
How it was run: (§3)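 MBC/MIC by CLSI broth method, starting inoculum between 10^5 and 10^6 CFU/ml in Mueller-Hinton broth. Vancomycin and teicoplanin tested; S. aureus ATCC 25923 quality control included in each assay. Three separate assays, each ratio reported individually.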

[17] = test system: Staphylococcus lugdunensis; assay: Reduction of teicoplanin-tolerant Staphylococcus lugdunensis 111A91 isolate assessed as bacterial counts at 20 times MIC after 6 hrs by time-kill curve method; how it was run: as §2
[18] = test system: Staphylococcus lugdunensis; assay: Antibacterial activity against coagulase-negative Staphylococcus lugdunensis 111A223 isolate assessed as bacterial counts at 10 times MIC after 24 hrs; how it was run: as §1
[19] = test system: Staphylococcus lugdunensis; assay: Antibacterial activity against coagulase-negative Staphylococcus lugdunensis ATCC 49576 assessed as bacterial counts at 10 times MIC after 24 hrs; how it was run: as §1
Staphylococcus [20] = assay: Antibacterial activity against coagulase-negative Staphylococcus assessed as bacterial counts at 10 times MIC after 6 hrs; how it was run: as §1
[21] = test system: Staphylococcus lugdunensis; assay: Reduction of vancomycin-tolerant Staphylococcus lugdunensis 111A53 isolate assessed as bacterial counts at 20 times MIC after 6 hrs by time-kill curve method; how it was run: as §2
[22] = test system: Staphylococcus lugdunensis; assay: Reduction of teicoplanin-tolerant Staphylococcus lugdunensis 111A91 isolate assessed as bacterial counts at 20 times MIC after 24 hrs by time-kill curve method; how it was run: as §2
[23] = test system: Staphylococcus lugdunensis; assay: Ratio of MBC to MIC against vancomycin-tolerant Staphylococcus lugdunensis 111A53 isolate; how it was run: as §3
[24] = test system: Staphylococcus lugdunensis; assay: Reduction of vancomycin-tolerant Staphylococcus lugdunensis 111A53 isolate assessed as bacterial counts at 10 times MIC after 24 hrs by time-kill curve method; how it was run: as §2
[25] = test system: Staphylococcus lugdunensis; assay: Reduction of vancomycin-tolerant Staphylococcus lugdunensis 111A53 isolate assessed as bacterial counts at 20 times MIC after 24 hrs by time-kill curve method; how it was run: as §2
[26] = test system: Staphylococcus lugdunensis; assay: Antibacterial activity against coagulase-negative Staphylococcus lugdunensis ATCC 49576 assessed as bacterial counts at 10 times MIC after 6 hrs; how it was run: as §1
[27] = test system: Staphylococcus lugdunensis; assay: Reduction of teicoplanin-tolerant Staphylococcus lugdunensis 111A91 isolate assessed as bacterial counts at 10 times MIC after 24 hrs by time-kill curve method; how it was run: as §2
[28] = test system: Staphylococcus lugdunensis; assay: Antibacterial activity against coagulase-negative Staphylococcus lugdunensis 111A91 isolate assessed as bacterial counts at 10 times MIC after 6 hrs; how it was run: as §1
[29] = test system: Staphylococcus lugdunensis; assay: Reduction of teicoplanin-tolerant Staphylococcus lugdunensis 111A91 isolate assessed as bacterial counts at 5 times MIC after 6 hrs by time-kill curve method; how it was run: as §2
[30] = test system: Staphylococcus lugdunensis; assay: Antibacterial activity against coagulase-negative Staphylococcus lugdunensis 111A223 isolate assessed as bacterial counts at 10 times MIC after 6 hrs; how it was run: as §1

Molecule `CN[C@H](CC(C)C)C(=O)N[C@H]1C(=O)N[C@@H](CC(N)=O)C(=O)N[C@H]2C(=O)N[C@H]3C(=O)N[C@H](C(=O)N[C@H](C(=O)O)c4cc(O)cc(O)c4-c4cc3ccc4O)[C@H](O)c3ccc(c(Cl)c3)Oc3cc2cc(c3O[C@@H]2O[C@H](CO)[C@@H](O)[C@H](O)[C@H]2O[C@H]2C[C@](C)(N)[C@H](O)[C@H](C)O2)Oc2ccc(cc2Cl)[C@H]1O` [VANCOMYCIN] has a deltalog10CFU/ml [1] of -2.24, a log10CFU/ml [2] of -1.72 and a log10CFU/ml [3] of -0.31. It also gave a deltalog10CFU/ml [4] of -3.53, a deltalog10CFU/ml [5] of -4.1 and a log10CFU/ml [6] of -0.05. The log10CFU/ml [7] was -0.31, the deltalog10CFU/ml [8] was -0.31 and the deltalog10CFU/ml (Staphylococcus [9]) was -4.8. For the same molecule, the deltalog10CFU/ml [10] was -1.94, the deltalog10CFU/ml [11] was -0.21 and the log10CFU/ml [12] was -3.9. The deltalog10CFU/ml [13] was -2.18, the deltalog10CFU/ml [14] was -2.42 and the deltalog10CFU/ml [15] was -1.17. For the same molecule, the Ratio [16] was 64, the log10CFU/ml [17] was -0.56 and the deltalog10CFU/ml [18] was -1.65. For the same molecule, the deltalog10CFU/ml [19] was -3.91, the deltalog10CFU/ml (Staphylococcus [20]) was -2.98 and the log10CFU/ml [21] was -0.07. The log10CFU/ml [22] was -2.83, the Ratio [23] was 8 and the log10CFU/ml [24] was -1.94. For the same molecule, the log10CFU/ml [25] was -1.74, the deltalog10CFU/ml [26] was -1.38 and the log10CFU/ml [27] was -3.53. For the same molecule, the deltalog10CFU/ml [28] was -0.31, the log10CFU/ml [29] was -1.16 and the deltalog10CFU/ml [30] was -0.67.

— ChEMBL document CHEMBL1142201, “Tolerance to the glycopeptides vancomycin and teicoplanin in coagulase-negative staphylococci” (2007)
